Laboratory results: ChEMBL document CHEMBL5724801, “EUbOPEN Chemogenomics Library - Multiplex” (2024)
Where “and” joins values, the source holds several entries; their conditions need not be identical. Equal values may be shown once.

Test system: Fibroblast
Assay: Multiplex assay against human fibroblast
Type: toxicity, cell-based
How it was run: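 Compound was added to live cells that had been stained at seeding with Hoechst33342, BioTracker Green Microtubule Cytoskeleton Dye, MitoTracker Red and Annexin V Alexa Fluor 680, and imaging followed on a CQ1 microscope at 37°C and 5% CO2. CellPathfinder machine-learning gating divided cells into Hoechst high-intensity objects or normal cells, normal cells into healthy, pyknosed or fragmented nuclei, and pyknosed cells into mitotic or apoptotic. Tubulin, mitochondrial-mass and membrane-permeability phenotypes are per cents of healthy-nucleus cells.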

[1] = 12 h, 1 µM, compound concentration 1 uM
[2] = 12 h, 10 µM, compound concentration 10 uM
[3] = 24 h, 1 µM, compound concentration 1 uM
[4] = 24 h, 10 µM, compound concentration 10 uM
[5] = 48 h, 1 µM, compound concentration 1 uM
[6] = 48 h, 10 µM, compound concentration 10 uM

Br.CS(=O)(=O)Nc1c(O)ccc2c1CCCC2C1=NCCN1 (centres undefined)
Population Apoptotic (%) [1]: 17% and 31%
Population Healthy Nuclei (%) [1]: 76% and 47%
Population Hoechst High Intensity Objects (%) [1]: 1% and 8%
Population Membrane Permeable-Phenotype (%) [1]: 0% and 7%
Population Mitochondria Different-Phenotype (%) [1]: 5% and 8%
Population Mitotic Cells (%) [1]: 82% and 68%
Population Normal (%) [1]: 98% and 91%
Population Pyknosed Nuclei (%) [1]: 14% and 19%
Population Tubulin-Different-Phenotype (%) [1]: 20% and 38%
Total Cell Count [1]: 167 and 192
Population Apoptotic (%) [2]: 38% and 33%
Population Fragmented Nuclei (%) [2]: 20% and 38%
Population Healthy Nuclei (%) [2]: 47% and 45%
Population Hoechst High Intensity Objects (%) [2]: 6% and 0%
Population Mitochondria Different-Phenotype (%) [2]: 7% and 5%
Population Mitotic Cells (%) [2]: 61% and 66%
Population Normal (%) [2]: 93% and 99%
Population Pyknosed Nuclei (%) [2]: 31% and 16%
Population Tubulin-Different-Phenotype (%) [2]: 21% and 43%
Total Cell Count [2]: 148 and 129
Population Apoptotic (%) [3]: 56% and 33%
Population Fragmented Nuclei (%) [3]: 12% and 25%
Population Healthy Nuclei (%) [3]: 77% and 60%
Population Hoechst High Intensity Objects (%) [3]: 1% and 7%
Population Membrane Permeable-Phenotype (%) [3]: 0% and 2%
Population Mitochondria Different-Phenotype (%) [3]: 3% and 7%
Population Mitotic Cells (%) [3]: 43% and 66%
Population Normal (%) [3]: 98% and 92%
Population Pyknosed Nuclei (%) [3]: 10% and 14%
Population Tubulin-Different-Phenotype (%) [3]: 16% and 41%
Total Cell Count [3]: 159 and 180
Population Apoptotic (%) [4]: 48% and 41%
Population Fragmented Nuclei (%) [4]: 16% and 41%
Population Healthy Nuclei (%) [4]: 60% and 44%
Population Hoechst High Intensity Objects (%) [4]: 3% and 0%
Population Membrane Permeable-Phenotype (%) [4]: 0% and 10%
Population Mitochondria Different-Phenotype (%) [4]: 2% and 10%
Population Mitotic Cells (%) [4]: 51% and 58%
Population Normal (%) [4]: 96% and 99%
Population Pyknosed Nuclei (%) [4]: 23% and 13%
Population Tubulin-Different-Phenotype (%) [4]: 24% and 41%
Total Cell Count [4]: 148 and 130
Population Apoptotic (%) [5]: 57% and 38%
Population Fragmented Nuclei (%) [5]: 14% and 26%
Population Healthy Nuclei (%) [5]: 76% and 61%
Population Hoechst High Intensity Objects (%) [5]: 4% and 5%
Population Membrane Permeable-Phenotype (%) [5]: 4% and 0%
Population Mitochondria Different-Phenotype (%) [5]: 3% and 9%
Population Mitotic Cells (%) [5]: 42% and 61%
Population Normal (%) [5]: 95% and 94%
Population Pyknosed Nuclei (%) [5]: 8% and 12%
Population Tubulin-Different-Phenotype (%) [5]: 24% and 41%
Total Cell Count [5]: 167 and 177
Population Apoptotic (%) [6]: 61% and 33%
Population Fragmented Nuclei (%) [6]: 22% and 48%
Population Healthy Nuclei (%) [6]: 61% and 44%
Population Hoechst High Intensity Objects (%) [6]: 6% and 1%
Population Membrane Permeable-Phenotype (%) [6]: 1% and 3%
Population Mitochondria Different-Phenotype (%) [6]: 2% and 9%
Population Mitotic Cells (%) [6]: 38% and 66%
Population Normal (%) [6]: 93% and 98%
Population Pyknosed Nuclei (%) [6]: 15% and 7%
Population Tubulin-Different-Phenotype (%) [6]: 21% and 45%
Total Cell Count [6]: 145 and 127

Cc1sc2c(c1C)C(c1ccc(Cl)cc1)=N[C@H](CC(=O)OC(C)(C)C)c1nnc(C)n1-2
Population Apoptotic (%) [1]: 43% and 33%
Population Fragmented Nuclei (%) [1]: 15% and 26%
Population Healthy Nuclei (%) [1]: 62% and 51%
Population Hoechst High Intensity Objects (%) [1]: 2% and 5%
Population Membrane Permeable-Phenotype (%) [1]: 0% and 15%
Population Mitochondria Different-Phenotype (%) [1]: 5% and 10%
Population Mitotic Cells (%) [1]: 56% and 66%
Population Normal (%) [1]: 97% and 94%
Population Pyknosed Nuclei (%) [1]: 22%
Population Tubulin-Different-Phenotype (%) [1]: 30% and 46%
Total Cell Count [1]: 180 and 159
Population Apoptotic (%) [2]: 43% and 51%
Population Fragmented Nuclei (%) [2]: 19% and 30%
Population Healthy Nuclei (%) [2]: 55% and 39%
Population Hoechst High Intensity Objects (%) [2]: 7% and 5%
Population Membrane Permeable-Phenotype (%) [2]: 0% and 4%
Population Mitochondria Different-Phenotype (%) [2]: 15% and 20%
Population Mitotic Cells (%) [2]: 56% and 48%
Population Normal (%) [2]: 92% and 94%
Population Pyknosed Nuclei (%) [2]: 25% and 29%
Population Tubulin-Different-Phenotype (%) [2]: 90% and 95%
Total Cell Count [2]: 128 and 169
Population Apoptotic (%) [3]: 82% and 46%
Population Fragmented Nuclei (%) [3]: 17% and 29%
Population Healthy Nuclei (%) [3]: 60% and 50%
Population Hoechst High Intensity Objects (%) [3]: 2% and 6%
Population Membrane Permeable-Phenotype (%) [3]: 0% and 11%
Population Mitochondria Different-Phenotype (%) [3]: 2% and 5%
Population Normal (%) [3]: 97% and 93%
Population Pyknosed Nuclei (%) [3]: 21% and 20%
Population Tubulin-Different-Phenotype (%) [3]: 29% and 51%
Total Cell Count [3]: 186 and 149
Population Apoptotic (%) [4]: 75% and 51%
Population Fragmented Nuclei (%) [4]: 16% and 26%
Population Healthy Nuclei (%) [4]: 69% and 45%
Population Hoechst High Intensity Objects (%) [4]: 8% and 4%
Population Membrane Permeable-Phenotype (%) [4]: 2% and 4%
Population Mitochondria Different-Phenotype (%) [4]: 19% and 26%
Population Mitotic Cells (%) [4]: 25% and 48%
Population Normal (%) [4]: 91% and 95%
Population Pyknosed Nuclei (%) [4]: 14% and 27%
Population Tubulin-Different-Phenotype (%) [4]: 76% and 87%
Total Cell Count [4]: 123 and 165
Population Apoptotic (%) [5]: 63% and 53%
Population Fragmented Nuclei (%) [5]: 19% and 29%
Population Healthy Nuclei (%) [5]: 66% and 49%
Population Hoechst High Intensity Objects (%) [5]: 5%
Population Membrane Permeable-Phenotype (%) [5]: 0% and 12%
Population Mitochondria Different-Phenotype (%) [5]: 2% and 10%
Population Mitotic Cells (%) [5]: 36% and 46%
Population Normal (%) [5]: 94% and 95%
Population Pyknosed Nuclei (%) [5]: 13% and 21%
Population Tubulin-Different-Phenotype (%) [5]: 28% and 69%
Total Cell Count [5]: 170 and 140
Population Apoptotic (%) [6]: 50% and 63%
Population Fragmented Nuclei (%) [6]: 21% and 35%
Population Healthy Nuclei (%) [6]: 66% and 51%
Population Hoechst High Intensity Objects (%) [6]: 1%
Population Membrane Permeable-Phenotype (%) [6]: 1% and 4%
Population Mitochondria Different-Phenotype (%) [6]: 13% and 9%
Population Mitotic Cells (%) [6]: 50% and 36%
Population Normal (%) [6]: 98%
Population Pyknosed Nuclei (%) [6]: 12% and 13%
Population Tubulin-Different-Phenotype (%) [6]: 70% and 88%
Total Cell Count [6]: 134 and 170

COc1ccccc1N1CCN(C[C@@H](C(=O)NC(C)(C)C)c2ccccc2)CC1.Cl.Cl
Population Apoptotic (%) [1]: 43% and 40%
Population Fragmented Nuclei (%) [1]: 12% and 25%
Population Healthy Nuclei (%) [1]: 70% and 43%
Population Hoechst High Intensity Objects (%) [1]: 2% and 5%
Population Membrane Permeable-Phenotype (%) [1]: 0%
Population Mitochondria Different-Phenotype (%) [1]: 8% and 4%
Population Mitotic Cells (%) [1]: 56% and 60%
Population Normal (%) [1]: 97% and 94%
Population Pyknosed Nuclei (%) [1]: 16% and 30%
Population Tubulin-Different-Phenotype (%) [1]: 37% and 43%
Total Cell Count [1]: 141 and 155
Population Apoptotic (%) [2]: 50% and 48%
Population Fragmented Nuclei (%) [2]: 20% and 32%
Population Healthy Nuclei (%) [2]: 59% and 42%
Population Hoechst High Intensity Objects (%) [2]: 5%
Population Membrane Permeable-Phenotype (%) [2]: 1% and 6%
Population Mitochondria Different-Phenotype (%) [2]: 20% and 12%
Population Mitotic Cells (%) [2]: 50% and 51%
Population Normal (%) [2]: 94%
Population Pyknosed Nuclei (%) [2]: 20% and 24%
Population Tubulin-Different-Phenotype (%) [2]: 66% and 70%
Total Cell Count [2]: 134 and 116
Population Apoptotic (%) [3]: 50%
Population Fragmented Nuclei (%) [3]: 12% and 24%
Population Healthy Nuclei (%) [3]: 73% and 55%
Population Hoechst High Intensity Objects (%) [3]: 2% and 3%
Population Membrane Permeable-Phenotype (%) [3]: 0% and 8%
Population Mitotic Cells (%) [3]: 50%
Population Normal (%) [3]: 97% and 96%
Population Pyknosed Nuclei (%) [3]: 14% and 19%
Population Tubulin-Different-Phenotype (%) [3]: 32% and 50%
Total Cell Count [3]: 143 and 151
Population Apoptotic (%) [4]: 83% and 40%
Population Fragmented Nuclei (%) [4]: 19% and 39%
Population Healthy Nuclei (%) [4]: 65% and 41%
Population Hoechst High Intensity Objects (%) [4]: 8% and 3%
Population Membrane Permeable-Phenotype (%) [4]: 0% and 8%
Population Normal (%) [4]: 91% and 96%
Population Pyknosed Nuclei (%) [4]: 14% and 19%
Population Tubulin-Different-Phenotype (%) [4]: 63% and 76%
Total Cell Count [4]: 132 and 116
Population Apoptotic (%) [5]: 84% and 60%
Population Fragmented Nuclei (%) [5]: 18% and 31%
Population Healthy Nuclei (%) [5]: 71% and 52%
Population Hoechst High Intensity Objects (%) [5]: 5%
Population Membrane Permeable-Phenotype (%) [5]: 1% and 5%
Population Mitochondria Different-Phenotype (%) [5]: 12% and 5%
Population Mitotic Cells (%) [5]: 15% and 40%
Population Normal (%) [5]: 94%
Population Pyknosed Nuclei (%) [5]: 10% and 15%
Population Tubulin-Different-Phenotype (%) [5]: 34% and 56%
Total Cell Count [5]: 138 and 171
Population Apoptotic (%) [6]: 84% and 44%
Population Fragmented Nuclei (%) [6]: 18% and 50%
Population Healthy Nuclei (%) [6]: 63% and 41%
Population Membrane Permeable-Phenotype (%) [6]: 0% and 8%
Population Normal (%) [6]: 85% and 96%
Population Pyknosed Nuclei (%) [6]: 18% and 7%
Population Tubulin-Different-Phenotype (%) [6]: 65% and 67%
Total Cell Count [6]: 122
